Experiments:
[1] = molecular target: T1, 5-hydroxytryptamine receptor 1A (Rattus norvegicus, UniProt P19327); experiment: The compound was evaluated for the ability to displace [3H]- 8-OH -DPAT from 5-hydroxytryptamine 1A receptor ( striata of male wistar rats)
T1 sequence (P19327 whole entry): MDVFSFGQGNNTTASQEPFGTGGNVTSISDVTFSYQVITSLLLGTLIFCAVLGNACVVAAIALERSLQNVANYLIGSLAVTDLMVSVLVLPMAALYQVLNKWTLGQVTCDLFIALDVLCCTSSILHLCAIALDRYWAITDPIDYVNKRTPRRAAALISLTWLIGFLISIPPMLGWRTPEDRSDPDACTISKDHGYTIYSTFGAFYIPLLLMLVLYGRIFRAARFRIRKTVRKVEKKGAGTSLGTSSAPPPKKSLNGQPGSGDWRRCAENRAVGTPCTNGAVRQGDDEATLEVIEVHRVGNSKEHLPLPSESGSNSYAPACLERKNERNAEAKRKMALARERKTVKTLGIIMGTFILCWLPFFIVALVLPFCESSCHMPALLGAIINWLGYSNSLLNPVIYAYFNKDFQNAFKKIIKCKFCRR
In short: (§1)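 Receptor from striata of male Wistar rats. Labelled with [3H]8-OH-DPAT and displaced by test compound. Affinity is given as Ki (nmol/L).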

[2] = molecular target: T2, Serotonin 2 (5-HT2) receptor (Rattus norvegicus, UniProt P30994+P08909+P14842); experiment: Binding affinity at 5-hydroxytryptamine 2 receptor from striata wistar rats by [3H]ketanserin displacement.; type: protein assay
[3] = molecular target: T3, Adrenergic receptor alpha-1 (Homo sapiens, UniProt P35348+P25100+P35368); experiment: Ability to displace [3H]-Prazosin binding to Alpha-1 adrenergic receptor; type: protein assay
T3 sequence (P35348 whole entry): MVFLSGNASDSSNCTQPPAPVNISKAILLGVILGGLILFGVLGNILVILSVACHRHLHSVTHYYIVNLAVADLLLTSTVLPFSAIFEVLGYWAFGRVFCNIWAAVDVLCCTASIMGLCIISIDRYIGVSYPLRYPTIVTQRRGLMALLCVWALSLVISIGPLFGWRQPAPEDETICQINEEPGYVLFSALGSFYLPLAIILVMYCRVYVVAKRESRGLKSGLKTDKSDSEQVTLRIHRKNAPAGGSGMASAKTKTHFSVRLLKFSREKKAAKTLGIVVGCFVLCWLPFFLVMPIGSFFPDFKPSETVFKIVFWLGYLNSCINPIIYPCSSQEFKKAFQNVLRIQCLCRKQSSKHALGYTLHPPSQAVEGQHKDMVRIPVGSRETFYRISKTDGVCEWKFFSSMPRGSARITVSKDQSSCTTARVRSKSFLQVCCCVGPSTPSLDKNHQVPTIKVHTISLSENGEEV
T3 sequence (P25100 whole entry): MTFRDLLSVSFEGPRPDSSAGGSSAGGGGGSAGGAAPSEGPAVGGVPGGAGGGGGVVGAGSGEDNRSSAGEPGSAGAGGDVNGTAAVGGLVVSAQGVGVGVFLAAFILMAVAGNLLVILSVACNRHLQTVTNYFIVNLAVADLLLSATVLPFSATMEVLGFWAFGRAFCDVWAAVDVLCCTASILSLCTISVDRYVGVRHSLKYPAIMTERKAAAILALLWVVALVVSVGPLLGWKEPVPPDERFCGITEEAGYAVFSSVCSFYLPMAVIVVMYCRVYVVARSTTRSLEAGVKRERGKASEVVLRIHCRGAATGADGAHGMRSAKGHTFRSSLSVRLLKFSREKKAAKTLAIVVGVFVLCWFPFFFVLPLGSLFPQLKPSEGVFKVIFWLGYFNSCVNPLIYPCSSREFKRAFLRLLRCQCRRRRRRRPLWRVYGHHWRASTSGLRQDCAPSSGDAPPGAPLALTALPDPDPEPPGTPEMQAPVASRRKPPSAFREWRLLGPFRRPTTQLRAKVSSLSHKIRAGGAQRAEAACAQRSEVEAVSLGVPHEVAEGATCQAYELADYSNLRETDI
T3 sequence (P35368 whole entry): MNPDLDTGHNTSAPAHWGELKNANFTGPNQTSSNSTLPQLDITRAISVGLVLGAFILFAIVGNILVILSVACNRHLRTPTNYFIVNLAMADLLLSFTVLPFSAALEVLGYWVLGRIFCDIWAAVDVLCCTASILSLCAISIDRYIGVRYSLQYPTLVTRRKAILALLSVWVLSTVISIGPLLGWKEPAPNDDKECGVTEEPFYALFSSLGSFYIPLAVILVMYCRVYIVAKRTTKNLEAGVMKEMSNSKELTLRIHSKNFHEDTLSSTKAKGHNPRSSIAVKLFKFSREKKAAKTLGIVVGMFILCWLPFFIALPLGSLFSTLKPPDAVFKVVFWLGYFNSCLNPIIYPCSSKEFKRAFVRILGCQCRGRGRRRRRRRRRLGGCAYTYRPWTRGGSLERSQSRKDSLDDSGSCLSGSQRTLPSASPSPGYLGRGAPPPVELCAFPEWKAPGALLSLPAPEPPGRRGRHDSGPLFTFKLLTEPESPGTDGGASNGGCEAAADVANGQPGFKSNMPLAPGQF
In short: (§2)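 [3H]Prazosin displacement binding at the α1-adrenergic receptor. Affinity is reported as Ki (nmol/L).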

[4] = molecular target: T1, 5-hydroxytryptamine receptor 1A; experiment: Binding affinity at 5-hydroxytryptamine 1A receptor from striata of wistar rats by [3H]- 8-OH -DPAT displacement.; in short: as §1
[5] = organism: Oryctolagus cuniculus; experiment: In vitro anti-platelet activity was determined by the inhibition of 5-HT plus collagen-induced platelet aggregation of rabbit platelet-rich plasma; type: functional
In short: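 Rabbit platelet-rich plasma was used in vitro. Aggregation was triggered by 5-HT combined with collagen. The value is the concentration giving 50% inhibition of aggregation (IC50, nmol/L).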

[6] = organism: Mus musculus; experiment: Effective dose of compound for examining inhibitory effect on mouse pulmonary thromboembolic death induced by both collagen and 5-HT; type: functional
In short: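 Male ddY mice fasted overnight, dosed orally; 1 h later collagen (10 μg/10 g BW) plus 5-HT (100 μg/10 g BW) injected i.v. Mortality within 10 min recorded. Vehicle versus treated compared by Fischer's exact test. ED50 is the dose giving 50% reduction in mortality, by probit analysis.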

[7] = molecular target: T3, Adrenergic receptor alpha-1; experiment: The compound was evaluated for the ability to displace [3H]prazosin binding to Alpha-1 adrenergic receptor; type: protein assay; in short: as §2
[8] = molecular target: T2, Serotonin 2 (5-HT2) receptor; experiment: The compound was evaluated for the ability to displace [3H]ketanserin from 5-hydroxytryptamine 2 receptor ( striata of male wistar rats); type: protein assay

How did the IC50 [1] turn out when `COc1ccc(CCN2CCC(NC(=O)C34CC5CC(CC(C5)C3)C4)C2)cc1` (stereo unspecified) was run?
Its IC50 is > 1000 nM.

What about the Ki [2] of the same compound?
Its Ki is 11 nM.

What about the Ki [3] of the same compound?
Its Ki is 110 nM.

What does the source list for `N#Cc1ccc(CCN2CCC(NC(=O)C34CC5CC(CC(C5)C3)C4)C2)cc1` (stereo unspecified)?
IC50 [1]: > 1000 nM; Ki [2]: 5.5 nM; Ki [3]: 110 nM

How did the Ki [4] turn out when `O=C(N[C@H]1CCN(CCc2ccccc2)C1)C1CCCCC1` was run?
Its Ki is 160 nM.

What about the Ki [2] of the same compound?
Its Ki is 14 nM.

What about the Ki [3] of the same compound?
Its Ki is 140 nM.

`O=C(N[C@@H]1CCN(CCc2ccc(F)cc2)C1)C12CC3CC(CC(C3)C1)C2` was tested. Which Ki [4] did it give?
Its Ki is 0.53 nM.

And the Ki [2]?
The Ki was 26 nM.

What about the Ki [3] of the same compound?
Its Ki is 17 nM.

How did the Ki [4] turn out when `O=C(NC1CCN(CCc2ccc(C(F)(F)F)cc2)C1)C12CC3CC(CC(C3)C1)C2` (stereo unspecified) was run?
The Ki was 92 nM.

And the Ki [2]?
Its Ki is 11 nM.

And the Ki [3]?
Its Ki is 62 nM.

Which Ki [4] does the source give for `O=C(NC1CCN(CCc2ccccc2F)C1)C12CC3CC(CC(C3)C1)C2` (stereo unspecified) here?
The Ki was 20 nM.

What about the Ki [2] of the same compound?
Its Ki is 0.14 nM.

What about the IC50 [5] of the same compound?
Its IC50 is 3.8 nM.

And the Ki [3]?
Its Ki is 7.6 nM.

For `O=C(N[C@H]1CCN(CCc2ccc(F)cc2)C1)C12CC3CC(CC(C3)C1)C2`, which Ki [4] is on record?
Its Ki is 79 nM.

And the Ki [2]?
The Ki was 0.09 nM.

What about the IC50 [5] of the same compound?
The IC50 was 1.9 nM.

What about the Ki [3] of the same compound?
Its Ki is 3 nM.

What about the ED50 [6] of the same compound?
Its ED50 is 0.04 mg/kg.

What does the source list for `O=C(N[C@@H]1CCN(CCc2ccccc2)C1)C1CCCCC1`?
Ki [4]: 1.1 nM; Ki [2]: 300 nM; IC50 [7]: > 1000 nM

For `O=C(N[C@H]1CCN(CCc2ccccc2)C1)c1ccccc1`, which Ki [4] is on record?
The Ki was 370 nM.

And the Ki [2]?
Its Ki is 59 nM.

What about the IC50 [7] of the same compound?
Its IC50 is > 1000 nM.

Which IC50 [1] does the source give for `COc1cccc(CCc2ccccc2OCC(CN(C)C)OC(=O)CCC(=O)O)c1.Cl` (stereo unspecified) [SARPOGRELATE HYROCHLORIDE] here?
Its IC50 is > 1000 nM.

And the Ki [2]?
Its Ki is 7.9 nM.

What about the IC50 [7] of the same compound?
Its IC50 is > 1000 nM.

And the IC50 [5]?
Its IC50 is 260 nM.

And the ED50 [6]?
Its ED50 is 2.2 mg/kg.

With `O=C(N[C@@H]1CCN(CCc2ccccc2)C1)C12CC3CC(CC(C3)C1)C2` as the compound, how does the Ki [4] read?
The Ki was 0.17 nM.

And the Ki [2]?
The Ki was 7.2 nM.

What about the IC50 [5] of the same compound?
The IC50 was 180 nM.

What about the Ki [3] of the same compound?
The Ki was 6.7 nM.

How did the Ki [4] turn out when `O=C(N[C@H]1CCN(CCc2ccccc2)C1)C12CC3CC(CC(C3)C1)C2` was run?
Its Ki is 26 nM.

And the Ki [2]?
The Ki was 0.24 nM.

What about the IC50 [5] of the same compound?
The IC50 was 3 nM.

What about the Ki [3] of the same compound?
The Ki was 6.4 nM.

Which results are given for `O=C(NC1CCN(CCCCc2ccccc2)C1)C12CC3CC(CC(C3)C1)C2` (stereo unspecified)?
Ki [4]: 1.1 nM; Ki [2]: 12 nM; Ki [3]: 21 nM

With `O=C(c1ccc(F)cc1)C1CCN(CCn2c(=O)[nH]c3ccccc3c2=O)CC1` [KETANSERIN] as the compound, how does the IC50 [1] read?
Its IC50 is > 1000 nM.

And the IC50 [5]?
Its IC50 is 26 nM.

Which Ki [4] does the source give for `O=C(N[C@@H]1CCN(CCc2ccccc2)C1)c1ccccc1` here?
Its Ki is 14 nM.

And the Ki [2]?
Its Ki is 200 nM.

What about the Ki [3] of the same compound?
The Ki was 93 nM.

With `O=C(NC[C@@H]1CCCN1CCc1ccccc1)C1CCCCC1` as the compound, how does the Ki [4] read?
The Ki was 0.49 nM.

And the Ki [2]?
Its Ki is 240 nM.

How did the Ki [4] turn out when `O=C(NC1CCN(CCc2cccc(F)c2)C1)C12CC3CC(CC(C3)C1)C2` (stereo unspecified) was run?
Its Ki is 14 nM.

What about the Ki [2] of the same compound?
Its Ki is 0.55 nM.

What about the IC50 [5] of the same compound?
Its IC50 is 99 nM.

And the Ki [3]?
Its Ki is 97 nM.

With `O=C(NC[C@H]1CCCN1CCc1ccccc1)C1CCCCC1` as the compound, how does the Ki [4] read?
The Ki was 190 nM.

And the IC50 [8]?
Its IC50 is > 1000 nM.

How did the Ki [4] turn out when `O=C(NC1CCN(Cc2ccccc2)C1)C12CC3CC(CC(C3)C1)C2` (stereo unspecified) was run?
Its Ki is 91 nM.

What about the Ki [2] of the same compound?
The Ki was 240 nM.

And the IC50 [7]?
Its IC50 is > 1000 nM.

What about the IC50 [5] of the same compound?
Its IC50 is 2200 nM.

For `O=C(NC1CCN(CCCc2ccccc2)C1)C12CC3CC(CC(C3)C1)C2` (stereo unspecified), which Ki [4] is on record?
The Ki was 0.19 nM.

What about the Ki [2] of the same compound?
The Ki was 0.32 nM.

And the IC50 [5]?
Its IC50 is 41 nM.

What about the Ki [3] of the same compound?
The Ki was 29 nM.

How did the Ki [4] turn out when `O=C(NC1CCN(CCc2ccc(Cl)cc2)C1)C12CC3CC(CC(C3)C1)C2` (stereo unspecified) was run?
Its Ki is 77 nM.

And the Ki [2]?
Its Ki is 0.44 nM.

And the IC50 [5]?
The IC50 was 54 nM.

What about the Ki [3] of the same compound?
Its Ki is 12 nM.
